Screens (PubChem)
T cruzi inh: T. cruzi replication inhibition; T. cruzi beta-gal in NIH3T3, luminescence, 90 h; inhibition, % (test concentration not listed); 300,000 compounds, 1.4% hits; AID 1885;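 active means mean inhibition across valid replicates above about 55%, limit read from the data; inconclusive means mean below that limit but half or more replicates reach it; inactive means mean below it, under half of replicates reach it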;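 further: signal also drops with host cell toxicity which is not excluded here; higher percent means less beta-gal luminescence so fewer parasites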
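Test system: β-gal T. cruzi (Tulahuen C4) inside NIH/3T3 cells / Quantity: 5,000 cells/well / Measured by: luminescence from GalScreen with 0.05% NP40, read after 60 min / Medium: DMEM plus 2% FBS / Measure: parasite load inhibition, % / Reagent: Tulahuen C4 trypomastigotes, 5000/well / Schedule: co-culture of at least 90 h after 3 h attachment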
aSyn 5UTR inh: 5' untranslated region of α-synuclein, MLPCN primary screen | alpha-synuclein 5'UTR reporter, inhibitor activity | inhibition, % (tested at 7.5 µM) | 300,000 compounds, 0.82% hits | AID 1813; in the data active means inhibition above about 60%; inconclusive means no clear call, values can overlap the other calls;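 further: H4 neuroglioblastoma cells stably carrying SNCA 5'UTR luciferase fusion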
CSC inhib: blocks cancer stem cells. cancer stem cell-like cells viability, luminescence. inhibition, % at 7.5 µM. 300,000 compounds, 1.1% hits. AID 2717; in the data active means inhibition above about 75%; inconclusive means no clear call, values can overlap the other calls; tested in HMLE shEcad cells
Mdm2-MdmX inh: disrupts the human Mdm2-MdmX interaction. inhibition, % at 8 µM. SaOS-2 split-luciferase Mdm2/MdmX complementation, luminescence. 330,000 compounds, 3% hits;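 active means inhibition of at least 50% at 8 µM in the primary screen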
SKKanGAS inh: SKKanGAS growth inhibition; S. pyogenes SKKanGAS, kanamycin growth, BacTiter-Glo, 6 h; inhibition, % at 7.5 µM; 300,000 compounds, 1.3% hits; AID 1662;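 active means mean replicate score, as percent of positive control median, at least 50; inconclusive means mean below 50 but one replicate at or above 50; inactive means mean and every replicate below 50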;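 further: strain carries kanamycin resistance gene driven by streptokinase promoter and grows in 40 µg/ml kanamycin; loss of luminescence reflects streptokinase promoter inhibition or plain growth inhibition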
Mdm2-MdmX conf: human Mdm2/MdmX binding inhibition, confirmed; 10,000 compounds, 55% hits; inhibition, % at 8 µM; luminescent assay; shares compounds with Mdm2-MdmX inh; in the data active means inhibition above about 40%
Full FLuc ctr: inhibits full-length luciferase, flagging false Mdm2/MdmX hits. inhibition, % at 8 µM. 6,200 compounds, 77% hits. AID 504607. shares compounds with Mdm2-MdmX inh. SaOS-2 full-length luciferase counterscreen, luminescence;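 active means mean inhibition at 8 µM reaching about 37%, which flags the compound as non-specific, limit read from the data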;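 further: p53-null SaOS-2 cells with luciferase driven by a doxycycline-inducible promoter; compound on cells about two nights before reading with doxycycline added after day one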
Each line names hits and unclear results; the compound was inactive in the other large screens (follow-up assays come after a bar, where shown). This is a sample that favours compounds with a hit; in the whole collection about 5.4% have one here.

Cc1cccc(Nc2nc(N)nc(-c3oc4ccccc4c3C)n2)c1	none
Cc1cc(C)c(O)c(-c2cc(C(=O)Nc3ccc(S(=O)(=O)N4CCOCC4)cc3)[nH]n2)c1	CSC inhib 87.5, Mdm2-MdmX inh 69.4 | Mdm2-MdmX conf 43.0 | Full FLuc ctr 39.9
O=C(N/N=C/c1cccn1-c1ccc(O)cc1)c1cccc2ccccc12	Mdm2-MdmX inh 64.1 | Mdm2-MdmX conf inactive
O=C(CCCN1C(=O)/C(=C\c2ccccc2)SC1=S)Nc1ccc(O)cc1	Mdm2-MdmX inh 98.7 | Mdm2-MdmX conf 99.5 | Full FLuc ctr inactive
CCC1CC(C(=O)Nc2ccccc2)C(=O)O1 (stereo unspecified)	none
Cc1ccc(S(=O)(=O)N(C)c2ccc(OCC(=O)O)cc2)cc1	none
Cc1ncc(CO)c2c1Oc1nc(-c3ccccc3)nc(SCC(=O)Nc3cccc(O)c3)c1C2	Mdm2-MdmX inh 51.4 | Mdm2-MdmX conf inactive
CC(C)(C)c1oc(C(=O)O)cc1CN1CCOCC1	none
CCN1CC(CN(C)Cc2nc(-c3ccco3)oc2C)CC1=O (stereo unspecified)	none
CN1CCN(NC(=O)/C=C/c2cccc([N+](=O)[O-])c2)CC1	none
CCOC(=O)C(NS(=O)(=O)c1ccccc1)(C(F)(F)F)P(=O)(OCC(C)C)OCC(C)C (stereo unspecified)	none
COc1ccc(C2CC(c3ccccc3C(F)(F)F)=NN2c2ccc(S(N)(=O)=O)cc2)cc1 (stereo unspecified)	Mdm2-MdmX inh 67 (no result: T cruzi inh, aSyn 5UTR inh, CSC inhib, SKKanGAS inh) | Mdm2-MdmX conf 62 | Full FLuc ctr 70
Cn1nc(-c2ccc(OCC(=O)Nc3cccnc3)cc2)c2ccccc2c1=O	Mdm2-MdmX inh 63.7 | Mdm2-MdmX conf inactive
CC(=O)NS(=O)(=O)c1ccc(NC(=O)C(Sc2ccccc2)c2ccccc2)cc1 (stereo unspecified)	none (no result: CSC inhib)
C=CCOc1ccccc1/C=N/NC(=O)c1ccc(Cl)cc1Cl	none
O=C(Nc1ccc(F)cc1)c1nc(S(=O)(=O)Cc2ccccc2)ncc1Cl	aSyn 5UTR inh 67, CSC inhib 108, Mdm2-MdmX inh 96 | Mdm2-MdmX conf 95 | Full FLuc ctr 52
CC(C)(C)OC(=O)NCCCCCNC(=O)c1[nH]cnc1C(=O)Nc1ccc(Cl)cc1	Mdm2-MdmX inh 64 (no result: T cruzi inh, aSyn 5UTR inh, SKKanGAS inh) | Mdm2-MdmX conf inactive | Full FLuc ctr 59
CCN(C[C@H]1N[C@@](CC)(C(=O)OC)[C@H]2C(=O)N(Cc3ccccc3)C(=O)[C@@H]12)C(=O)Nc1ccc(Cl)cc1	Mdm2-MdmX inh 60.4 (no result: T cruzi inh, aSyn 5UTR inh, CSC inhib, SKKanGAS inh) | Mdm2-MdmX conf 62.0 | Full FLuc ctr 58.0
Cc1cc(C)cc(C(=O)OCC(=O)Nc2ncccn2)c1	none (no result: T cruzi inh, aSyn 5UTR inh, CSC inhib, SKKanGAS inh)
Cn1cnc([N+](=O)[O-])c1N=C(N)N	none
Clc1ccc(-c2ccc(/C=N/Nc3nncc(-c4ccccc4)n3)o2)cc1	Mdm2-MdmX inh 50 | Mdm2-MdmX conf inactive
Cc1ccc(S(=O)(=O)c2nnn3c2nc(NCCCN2CCCC2=O)c2ccccc23)cc1C	none
N#Cc1ccc(-c2cccnc2)nc1SCC(=O)Nc1sc2c(c1C#N)CCC2	none
O=C(Nc1ncccn1)c1ccc(Cl)c([N+](=O)[O-])c1	none
COc1cc(/C=C/c2ccc3cccc(O)c3n2)ccc1O	CSC inhib 75.3, Mdm2-MdmX inh 99.7, SKKanGAS inh 87.7 | Mdm2-MdmX conf inactive
C(=N\Nc1nc(Nc2ccccc2)nc(N2CCOCC2)n1)/c1c[nH]c2ccccc12	T cruzi inh 72, Mdm2-MdmX inh 52 | Mdm2-MdmX conf inactive
CCOC(=O)/C=C/[C@H]1CCc2cccc(Cl)c2O1	none (no result: T cruzi inh, aSyn 5UTR inh, SKKanGAS inh)
Cc1ccc(CNC(=O)CCS(=O)(=O)c2ccc3c(c2)CC(C)N3C(=O)C2CC2)cc1 (stereo unspecified)	Mdm2-MdmX inh 63 | Mdm2-MdmX conf 49 | Full FLuc ctr 50
Cc1ccc(NC(=O)CSc2ccc3c(c2)OCCO3)nc1	none
O=c1c2ccccc2nc(/C=C/c2cc(Br)ccc2O)n1CCO	Mdm2-MdmX inh 65 | Mdm2-MdmX conf 57 | Full FLuc ctr inactive
COC(=O)C1=C(C)NC(C)=C(C(=O)O[C@@H]2CCCN(Cc3ccccc3)C2)[C@@H]1c1cccc([N+](=O)[O-])c1	Mdm2-MdmX inh 54 | Mdm2-MdmX conf inactive
COCCn1ccc(O)c(Cc2ccccc2)c1=O	none
COc1cc(C2c3c(n[nH]c3C)C(=O)N2c2ccc(Br)cc2)ccc1O (stereo unspecified)	Mdm2-MdmX inh 56 | Mdm2-MdmX conf inactive
Cc1cc(Sc2nnc(N)s2)c2ccccc2n1	Mdm2-MdmX inh 50 | Mdm2-MdmX conf inactive | Full FLuc ctr inactive
CCCCOc1ccc(C(=O)N/N=C/c2ccc(OCCN3CCCCC3)c(OC)c2)cc1	Mdm2-MdmX inh 81 | Mdm2-MdmX conf inactive
O=C(/C=C/c1ccc(OCCCF)cc1)Nc1ccnc(-c2cccnc2)n1	none
N#Cc1c(SCC(=O)Nc2nccs2)nc2c(c1-c1ccco1)CCCC2	Mdm2-MdmX inh 51 (no result: CSC inhib) | Mdm2-MdmX conf inactive
COC(=O)c1ccc(C2c3c(n[nH]c3C)C(=O)N2c2ccc(C)cc2)cc1 (stereo unspecified)	Mdm2-MdmX inh 74 | Mdm2-MdmX conf 47 | Full FLuc ctr 43
Cc1ccc(S(=O)(=O)N(CC(=O)NCCSc2ccccn2)c2ccccc2F)cc1	none
Cc1cc(OCC(O)CNC(C)c2ccccc2)ccc1C(C)C (stereo unspecified)	Mdm2-MdmX inh 58.8 | Mdm2-MdmX conf inactive
Cc1ccc(S(=O)(=O)CCC(=O)N(CCN2CCOCC2)c2nc3ccccc3s2)cc1	none
COc1ccc(CCc2nnc(N)s2)cc1OC	none
CCOC(=O)C1=C(N)n2c(s/c(=C\c3ccco3)c2=O)=C(C(=O)OCC)C1c1ccco1 (stereo unspecified)	none (no result: Mdm2-MdmX inh)
C#CCOCCOCCOCCNc1nc(N2CCN(C(=O)CCCCCCCCCCNC(=O)[C@H](CO)n3cc(CCCSC)nn3)CC2)nc(N2CCN(C(=O)CCCCCCCCCCNC(=O)[C@H](CCCCN)n3cc(C[C@@H](C)CC)nn3)CC2)n1	T cruzi inh 55.4, aSyn 5UTR inh 110.1, CSC inhib 126.6, Mdm2-MdmX inh 100.2 | Mdm2-MdmX conf 56.8 | Full FLuc ctr inactive
CCOc1cc(C2NC(=O)NC(C)=C2C(=O)NCc2ccccc2)c(Cl)cc1O (stereo unspecified)	none
COc1ccc(NC(=O)c2nc(S(=O)(=O)Cc3cccc(C)c3)ncc2Cl)c(OC)c1	aSyn 5UTR inh 82, Mdm2-MdmX inh 85 | Mdm2-MdmX conf 70 | Full FLuc ctr inactive
CCOC(=O)c1cn2cccnc2n1	none
CCOC(=O)c1sc(NC(=O)c2c(C)nn(Cc3ccccc3)c2C)cc1C	Mdm2-MdmX inh 53 (no result: T cruzi inh, aSyn 5UTR inh, CSC inhib, SKKanGAS inh) | Mdm2-MdmX conf inactive
CC(=O)c1ccccc1OCC(O)CN1CCN(CCN2C(=O)c3cccc4cccc(c34)C2=O)CC1 (stereo unspecified)	none
